Bioassay records: PubChem, The Scripps Research Institute Molecular Screening Center
TAAR1 agonist – human TAAR1 agonists, primary screen, Fluo-8 calcium fluorescence, CHO RD-HGA16 cells | Trace amine-associated receptor 1 (Homo sapiens), Q96RJ0 | vehicle wells 0%, saturating PEA agonist 100% | activation, % at 3 µM | actives 0.99% (n = 360,000) | AID 624467, 2012;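 active means activation above the mean activation of all test compounds in the run plus 3 SD, cut at about 38% in these data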
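Test system: RD-HGA16 (CHO) cells co-expressing Gα16 and hTAAR1; dosing: one-point dosing at 3 µM (nominal); timing: 17-24 h seeding, 75 min 37 °C dye, 30 min RT; signal: kinetic Fluo-8 calcium fluorescence; read-out basis: % activation relative to PEA EC100 response; controls: DMSO and PEA EC100; replicates: n 1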
GPR7 antag – GPR7 receptor antagonists, primary screen, cell-based, fluorescence, single concentration; actives 1.1% (n = 290,000); Neuropeptides B/W receptor type 1 (Homo sapiens), P48145; AID 1861, 2009; GPR7-expressing cells, fluorescence antagonist assay; inhibition, % at 4.4 µM; in the data active means inhibition above about 16%, passing the limit was not always enough;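 further: cells stimulated with the agonist NPW; 0% = agonist with vehicle and 100% = vehicle without agonist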
Target sequence (P48145 whole entry, looked up): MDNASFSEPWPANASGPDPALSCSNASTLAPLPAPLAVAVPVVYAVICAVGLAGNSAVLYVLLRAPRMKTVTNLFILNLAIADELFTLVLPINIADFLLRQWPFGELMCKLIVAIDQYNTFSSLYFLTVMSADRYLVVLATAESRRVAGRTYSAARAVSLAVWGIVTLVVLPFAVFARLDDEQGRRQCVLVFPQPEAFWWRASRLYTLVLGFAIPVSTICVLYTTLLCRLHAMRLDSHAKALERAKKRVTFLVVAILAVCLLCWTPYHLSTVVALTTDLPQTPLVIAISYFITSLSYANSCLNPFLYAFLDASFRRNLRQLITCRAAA
TAAR1 antagonist – human TAAR1 antagonists, primary screen, Fluo-8 calcium fluorescence, CHO RD-HGA16 cells; actives 1.5% (n = 360,000); inhibition, % at 3 µM; antagonist;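 active means inhibition above a per-plate cutoff, the mean inhibition of test compounds on that plate plus 3 SD, cut at about 49% in these data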;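 further: 0% = DMSO plus EC80 beta-PEA response and 100% = DMSO alone without agonist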
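Test system: RD-HGA16 CHO cells with stable hTAAR1 and Gα16 / Probe or stimulus: EC80 β-phenethylamine stimulus / Times: seeding 17-24 h prior, 75-min 37 °C, 30-min RT dye loading / Detection: Fluo-8 calcium-sensitive fluorescence / Read-out basis: % inhibition scaled between DMSO and EC80 PEA controls / Repeats: singlicate, one well per test compound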
OX1R antag-1 – antagonists of human orexin 1 receptor (OX1R); Orexin/Hypocretin receptor type 1 (Homo sapiens), O43613; OX1R-expressing cells, FRET antagonist read-out; inhibition, % at 6.6 µM; actives 1.8% (n = 330,000); AID 485270, 2010; in the data active means inhibition mostly above about 38%, no sharp cut-off; inactive means mostly below about 40%;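 further: 0% = agonist challenge alone and 100% = reference antagonist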
Target sequence (O43613 whole entry, looked up): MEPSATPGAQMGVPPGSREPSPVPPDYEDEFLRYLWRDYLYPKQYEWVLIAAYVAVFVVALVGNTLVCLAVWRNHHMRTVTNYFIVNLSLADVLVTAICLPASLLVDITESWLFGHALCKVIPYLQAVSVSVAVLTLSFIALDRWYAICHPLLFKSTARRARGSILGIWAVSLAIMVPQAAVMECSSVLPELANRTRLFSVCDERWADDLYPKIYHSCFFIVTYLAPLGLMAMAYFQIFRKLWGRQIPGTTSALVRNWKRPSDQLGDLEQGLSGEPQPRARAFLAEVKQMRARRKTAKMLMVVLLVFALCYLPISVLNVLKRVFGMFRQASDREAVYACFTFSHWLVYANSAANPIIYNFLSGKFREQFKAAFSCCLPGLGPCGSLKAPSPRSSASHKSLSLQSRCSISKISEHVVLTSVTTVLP
OX1R antag-2 – OX1R (HCRTR1) antagonists, primary screen, fluorescence, CHO/OX1R cells, Fluo-8 calcium, orexin A. actives 0.43% (n = 330,000). Fluo-8 calcium fluorescence. inhibition, % at 5 µM;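 active means inhibition above its plate's threshold, mean inhibition of all tested compounds on the plate plus 3 SD, cut at about 37% in these data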;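 further: 0% = orexin A challenge wells and 100% = SB-334867-A antagonist wells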
CHO parental Ca – ATP-evoked calcium signal inhibitors, parental CHO, primary screen, counter-screen for OX1R antagonist project, cell-based, fluorescence, Fluo-8 calcium dye; inhibition, % at 5.6 µM; actives 0.63% (n = 330,000); parental CHO-K1, ATP-induced calcium, Fluo-8 fluorescence;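 active means inhibition above that plate's mean sample inhibition plus 3 SD, cut at about 26% in these data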;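 further: 0% = ATP-challenged DMSO wells and 100% = DMSO wells without ATP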
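Assay system: untransfected parental CHO cell line. Also added: ATP agonist challenge. Dosing: one dose, 5.6 µM nominal. Measured by: Fluo-8 fluorescence. Read-out: % inhibition. Benchmarks: ATP wells versus no-ATP DMSO wells. Repeats: no replicates.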
OX1R HTRF conf – OX1R (HCRTR1) antagonists, confirmation, cell-based, HTRF; inhibition, % at 6.6 µM; actives 49% (n = 1,800); OX1R-expressing cells, HTRF antagonist assay; shares compounds with OX1R antag-1; in the data active means inhibition above about 55%;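 further: CHO cells expressing OX1R stimulated with orexin A at about EC80; 0% = agonist challenge alone and 100% = reference antagonist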
CHO-K1 HTRF cnt – signal inhibition in parental CHO-K1 cells, counter-screen for OX1R antagonist project, cell-based, HTRF; shares compounds with OX1R antag-1; HTRF counterscreen; inhibition, % at 6.6 µM; actives 48% (n = 1,800); AID 493232, 2011; in the data active means inhibition above about 17%;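 further: 0% = agonist challenge with vehicle and 100% = vehicle alone without agonist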
* hit, by the source's call; / = no result given. The list is not random: actives were taken first. Their share in the collection is about 4.6%.

SMILES	TAAR1 agonist	GPR7 antag	TAAR1 antagonist	OX1R antag-1	OX1R antag-2	CHO parental Ca	OX1R HTRF conf	CHO-K1 HTRF cnt
COC(=O)CCCC(=O)N1CCC(CCC(=O)NC2CC2)CC1	2.6	-14.8	-12.5	-7.1	-13.7	11.6	/	/
COc1cc(/C=N/NC(=O)c2sc(N)c(C#N)c2C)cc(Br)c1O	18.1	0.2	40.7	82.0*	-17.8	-12.1	30.0	-4.8
COc1cccc2cc(C(=O)C3=C(O)C(=O)N(CCN(C)C)C3c3ccc(F)cc3)oc12 (centres undefined)	11.9	-1.6	-30.9	11.8	-14.5	-15.4	/	/
CCOC(=O)c1csc(-c2ccc([N+](=O)[O-])cc2)n1	0.1	-3.3	-14.6	104.2*	0.1	-4.8	40.2	43.6*
CC(C)NC(=O)COC(=O)C1CSC2(c3ccc(Br)cc3)CCC(=O)N12 (centres undefined)	4.5	-2.8	3.0	8.5	-11.7	-8.4	/	/
CC(NCC(=O)Nc1ccccc1C(=O)NC1CC1)c1ccc(S(N)(=O)=O)cc1 (centres undefined)	15.2	/	-1.2	1.1	-12.2	-7.0	/	/
COc1ccc(NC(=O)CCNS(=O)(=O)c2cccc3nsnc23)cc1OC	3.1	-7.2	1.6	84.2*	-4.4	-1.1	30.0	24.7*
Nc1nc(SCC(=O)Nc2cccc(S(=O)(=O)N3CCCCCC3)c2)n[nH]1	-0.5	-2.1	0.0	89.1*	-11.8	-0.8	15.4	3.7
CC(C)(CO)N=C1NS(=O)(=O)c2cc([N+](=O)[O-])ccc21	-0.1	-9.3	14.8	99.5*	-10.1	-1.9	56.4*	63.3*
COc1ccc(-c2cnnn2-c2ccc([N+](=O)[O-])cc2)cc1	-2.0	5.1	-3.3	15.9	-0.2	-7.6	/	/
COc1ccc(/C=N/NC(=O)c2cc(C)on2)c2ccccc12	9.4	-13.6	19.0	86.7*	-24.2	-28.9	64.8*	11.1
C/C(CCC1CC(C)OC1=O)=N\NC(N)=O (centres undefined)	1.5	-9.2	-6.9	8.3	-8.5	-6.5	/	/
CCCCNCCCOc1ccc(C)cc1Br	28.8	-0.1	0.1	8.1	-17.1	-12.3	/	/
CN(Cc1cccc(F)c1)C(=O)CSc1nnnn1C1CC1	5.0	/	-8.4	/	/	/	/	/
COC(=O)c1cc(C(=O)OCC(=O)NC2CCS(=O)(=O)C2)cc([N+](=O)[O-])c1 (centres undefined)	1.1	-1.4	-20.9	84.0*	-14.1	-11.6	43.1	47.0*
C=CCC[C@H](Cc1ccc(F)cc1)C(=O)OC[C@@H](Cc1c[nH]c2ccccc12)NC(=O)[C@@H](CC=C)CC(=O)N[C@@H](CO)Cc1ccccc1	5.0	/	11.3	10.7	-1.9	-2.6	/	/
O=[N+]([O-])c1cccc(-c2nc(-c3ccncc3)no2)c1	10.8	-8.9	-8.8	112.6*	5.4	-0.2	35.9	41.6*
COc1ccc(-c2cn(Cc3ccc([N+](=O)[O-])cc3)nn2)cc1	11.3	19.0	13.1	28.3	-15.8	-6.0	/	/
COCCNC(=O)c1nn2cccnc2c1Cl	10.8	-0.6	-1.9	6.3	-8.1	0.8	/	/
Cc1c(C(=O)O)sc2nc(-c3cccs3)cc(C(F)(F)F)c12	-0.7	-0.6	-11.0	78.4*	-19.9	-10.3	30.6	30.1*
O=c1c2c(-c3ccc([N+](=O)[O-])cc3)csc2nc2n1CCC2	0.1	-4.7	-4.0	94.9*	-3.5	-30.3	39.9	48.3*
Cc1cc(/C=N/NC(N)=S)c(C)n1-c1cccc(Cl)c1	20.8	-1.3	12.0	9.4	11.4	-3.0	/	/
CC1(C(=O)NS(=O)(=O)c2ccccc2)CCN1C(=O)C1(c2ccc(Cl)cc2)CCC1 (centres undefined)	-0.3	/	-5.3	/	/	/	/	/
COc1cc(/C=N/NC(N)=O)cc([N+](=O)[O-])c1O	0.2	-6.8	-20.4	91.0*	3.0	-4.1	55.4*	62.3*
CCOC(=O)COc1ccc2cc(C(=O)OCC)c(=O)oc2c1	6.5	-5.4	-0.7	110.4*	-2.6	4.4	34.0	38.4*
SMILES	TAAR1 agonist	GPR7 antag	TAAR1 antagonist	OX1R antag-1	OX1R antag-2	CHO parental Ca	OX1R HTRF conf	CHO-K1 HTRF cnt
CCCCC(=O)N/N=C/c1ccc(-c2ccc([N+](=O)[O-])cc2)o1	-2.1	-6.2	-9.6	102.5*	-18.6	-7.8	29.9	-15.2
CCOC1=C2[C@@H](CN(S(=O)(=O)c3ccc(C)cc3)[C@H]2c2ccccc2)[C@H]2C(=O)N(Cc3ccccc3)C(=O)[C@H]2C1	-0.3	/	-8.4	/	/	/	/	/
COc1ccc(C2c3c(oc4ccc(Cl)cc4c3=O)C(=O)N2Cc2ccco2)cc1OC (centres undefined)	/	-4.0	/	/	/	/	/	/
O=C(NCCN1CCN(c2ccccc2F)CC1)C1CC(=O)N(C2CCCC2)C1 (centres undefined)	6.5	-8.3	4.2	1.9	-5.2	-12.6	/	/
Cc1cc(C)c2nc(N3CCN(C(=O)c4ccco4)CC3)sc2c1	3.0	/	-27.9	82.4*	-22.6	-13.7	22.0	5.1
CC(=O)c1ccc(NC(=O)Nc2ccc3c(c2)N(C)C(=O)CS3)cc1	44.2*	-5.7	75.8*	78.8*	-15.2	-1.1	18.8	10.5
CN(Cc1nccn1C)C(=O)C1CCC(=O)N(Cc2cccc(C(F)(F)F)c2)C1 (centres undefined)	0.4	-5.0	-12.4	16.6	-1.4	5.4	/	/
NC(=O)c1ccccc1NS(=O)(=O)c1cccs1	9.5	-1.4	-15.3	12.8	12.4	-15.4	/	/
Cn1c(CC(=O)Nc2ccc(Cl)c(Cl)c2)n[nH]c1=S	2.5	1.1	4.6	10.4	6.2	1.5	/	/
O=C(NNc1c2ccccc2nc2ccccc12)c1ccccc1Cl	1.6	-7.0	-10.0	82.8*	-13.8	1.0	50.0	-1.0
O=[N+]([O-])c1ccc(S(=O)(=O)N(CCCN2CCOCC2)Cc2cccs2)cc1	-0.7	4.9	1.3	86.5*	-24.3	-23.1	31.9	42.7*
Cc1c(Cl)cccc1NC(=O)c1cc(-c2ccccc2O)n[nH]1	14.3	-3.2	30.0	80.7*	6.7	4.1	24.0	15.3
CCCn1nnc(NC(=O)c2ccc(Br)o2)n1	10.1	-13.7	-3.0	24.5	0.1	-6.2	/	/
CCCc1ccc(S(=O)(=O)N/N=C(/C)c2ccc3c(c2)OCO3)cc1	2.9	-25.3	8.7	/	/	/	/	/
CN(CC(=O)Nc1ccc(Cl)cc1)c1ccc(S(=O)(=O)N2CCCCC2)cc1[N+](=O)[O-]	2.0	-8.7	-6.6	-2.0	-8.5	-8.2	/	/
